What was measured:
Type in all cases: functional, cell-based
[1] = tested on: Bel-7402; assay: Cytotoxicity against human Bel7402 cells after 72 hrs by SRB assay; details: Bel-7402, 72 h
[2] = tested on: HL-60; assay: Cytotoxicity against human HL60 cells after 72 hrs by MTT assay; details: HL-60, 72 h
Procedure, shortened: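 Cells plated in culture medium in 96-well plates, then treated in triplicate with graded compound concentrations for 72 h at 37 °C. MTT (5 mg/mL solution) added for 4 h, followed by 10% SDS/5% isobutanol/12 mM HCl solubilizer.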

[3] = tested on: A549; assay: Cytotoxicity against human A549 cells after 72 hrs by SRB assay; details: A549, 72 h

Structure (SMILES)	IC50 [1]	IC50 [2]	IC50 [3]
C=C(C)[C@@]1(OC(C)=O)[C@@H]2OC3(c4ccccc4)O[C@H]1[C@@H](C)[C@@]1(O3)[C@H]2[C@H](OC(C)=O)[C@](C)(OC(=O)c2ccccc2)[C@@H](OC(C)=O)[C@@]2(O)[C@H]1C[C@H](C)[C@@H]2OC(C)=O [TRIGOXYPHIN E]	> 10 µM		
C=C(C)[C@@]12OC3(c4ccccc4)O[C@@H]1[C@@H]1[C@@H]4O[C@]4(C)[C@@H](OC(C)=O)[C@]4(O)C(=O)[C@@H](C)C[C@H]4[C@@]1(O3)[C@H](C)[C@@H]2OC(=O)c1ccccc1 [TRIGOXYPHIN C]	> 10 µM		
COc1cccc2c1C(=O)c1c(O)c3c(c(O)c1C2=O)C[C@@](O)(C(=O)CO)C[C@@H]3O[C@H]1C[C@H](N)[C@H](O)[C@H](C)O1 [DOXORUBICIN]	0.12 µM	0.04 µM	0.17 µM
Cc1cc2c(cc1O)C1=CC(=O)[C@@H](O)C(C)(C)C1CC2=O (some centres undefined) [TRIGOXYPHIN G]	> 10 µM		
C=C(C)[C@@]12OC3(c4ccccc4)O[C@@H]1[C@@H]1[C@@H]4O[C@]4(C)[C@@H](O)[C@]4(O)C(=O)[C@@H](C)C[C@H]4[C@@]1(O3)[C@H](C)[C@@H]2OC(=O)c1ccccc1 [TRIGOXYPHIN B]	> 10 µM	0.49 µM	4.9 µM
C=C(C)[C@@]12OC3(c4ccccc4)O[C@@H]1[C@@H]1[C@@H]4O[C@]4(C)[C@@H](O)[C@]4(O)C(=O)C(C)=C[C@H]4[C@@]1(O3)[C@H](C)[C@@H]2OC(=O)c1ccccc1 [TRIGOXYPHIN A]	> 10 µM	0.27 µM	7.5 µM
C=C(C)[C@@]12OC3(c4ccccc4)O[C@@H]1[C@@H]1[C@H](OC(C)=O)[C@@](C)(OC(=O)c4ccccc4)[C@@H](OC(C)=O)[C@@]4(O)[C@@H](C[C@H](C)[C@@H]4OC(C)=O)[C@@]1(O3)[C@H](C)[C@@H]2O [TRIGOXYPHIN F]	> 10 µM		
C=C(C)[C@@]1(O)[C@@H]2OC3(c4ccccc4)O[C@H]1[C@@H](C)[C@@]1(O3)[C@H]2[C@H](OC(C)=O)[C@](C)(OC(=O)c2ccccc2)[C@@H](OC(C)=O)[C@@]2(O)[C@H]1C[C@H](C)[C@@H]2OC(C)=O [TRIGOXYPHIN D]	> 10 µM		
